Results reported in ChEMBL document CHEMBL1126842, “Inhibition of herpes simplex virus type 1 ribonucleotide reductase by substituted tetrapeptide derivatives” (J Med Chem, 1993).
Where a SMILES comes first, the peptide text is derived from it. [ ]: non-standard residue; d: D form. The star is where a group is joined. ξ: configuration not given here. Asp(3,3-Me2) = CC(C)(C(=O)O)[C@H](N)C(=O)O; Cyclohexanecarbonyl = O=C(C1CCCCC1)*; Butanoyl(2-Et) = CCC(CC)C(=O)*; Thr(3ξ) = CC(O)[C@H](N)C(=O)O; Tle = CC(C)(C)[C@H](N)C(=O)O; Leu(ol) = CC(C)C[C@H](N)CO; Isovaleryl = CC(C)CC(=O)*; Isobutyryl = CC(C)C(=O)*; Piperidide = C1CCN(*)CC1; Pyrrolidide = C1CCN(*)C1; X1 = CC(C)C(C(=O)*)C(C)C; Bn = c1ccc(C*)cc1

Biological target: T1, Ribonucleoside-diphosphate reductase large subunit (Homo sapiens, UniProt P23921)
T1 sequence (P23921 whole entry): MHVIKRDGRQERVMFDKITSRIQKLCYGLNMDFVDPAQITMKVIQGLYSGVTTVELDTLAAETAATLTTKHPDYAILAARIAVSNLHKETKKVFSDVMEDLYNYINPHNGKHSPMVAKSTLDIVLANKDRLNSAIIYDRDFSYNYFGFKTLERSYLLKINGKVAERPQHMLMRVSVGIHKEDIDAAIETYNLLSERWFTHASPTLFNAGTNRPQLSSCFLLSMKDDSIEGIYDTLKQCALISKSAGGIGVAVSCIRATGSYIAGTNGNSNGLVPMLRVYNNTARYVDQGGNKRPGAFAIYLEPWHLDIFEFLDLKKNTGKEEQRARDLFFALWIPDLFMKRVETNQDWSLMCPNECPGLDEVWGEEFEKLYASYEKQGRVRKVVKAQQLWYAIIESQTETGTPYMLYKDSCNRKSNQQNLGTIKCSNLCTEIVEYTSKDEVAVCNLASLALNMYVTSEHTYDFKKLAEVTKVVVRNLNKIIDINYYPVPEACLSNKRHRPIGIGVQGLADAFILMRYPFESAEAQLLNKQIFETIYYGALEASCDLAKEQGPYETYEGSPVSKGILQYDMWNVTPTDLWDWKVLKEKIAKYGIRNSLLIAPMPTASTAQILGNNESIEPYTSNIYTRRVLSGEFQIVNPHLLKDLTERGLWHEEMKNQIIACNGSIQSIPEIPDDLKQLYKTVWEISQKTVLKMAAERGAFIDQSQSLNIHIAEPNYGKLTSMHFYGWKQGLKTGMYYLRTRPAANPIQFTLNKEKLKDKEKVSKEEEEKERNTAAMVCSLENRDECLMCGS
Experiment: Tested for inhibition of human ribonucleotide reductase

IC50	Molecule
> 1 mM	CCC(CC)C(=O)N[C@H](C(=O)N[C@@H](CC(=O)N1CCCC1)C(=O)N[C@@H](CC(=O)O)C(=O)N[C@@H](CC(C)C)C(=O)O)[C@@H](C)CC ({Butanoyl(2-Et)}-ID(Pyrrolidide)DL-OH)
> 1 mM	CCC(CC)C(=O)N[C@H](C(=O)N[C@@H](CC(=O)N1CCCC1)C(=O)N[C@@H](CC(=O)O)C(=O)N[C@@H](CC(C)C)C(=O)O)C(C)(C)C ({Butanoyl(2-Et)}-[Tle]D(Pyrrolidide)DL-OH)

System: not listed separately
Experiment: Inhibition of Herpes simplex virus type 1 ribonucleotide reductase
Type: functional, Human alphaherpesvirus 1
Summary of the method: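 IC50 taken as the mean of at least three separate determinations, with standard deviation from the mean reported; one entry came from a single determination.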

Molecule	IC50
CCC(CC)C(=O)N[C@H](C(=O)N[C@@H](CC(=O)N1CCCC1)C(=O)N[C@@H](CC(=O)O)C(=O)NCCC(C)(C)C)C(C)(C)C	19 µM
CCC(CC)C(=O)N[C@H](C(=O)N[C@@H](CC(=O)N1CCCC1)C(=O)N[C@@H](CC(=O)O)C(=O)NC(CO)CO)C(C)(C)C	> 1000 µM
CCC(CC)C(=O)N[C@H](C(=O)N[C@@H](CCC1CCCC1)C(=O)N[C@@H](CC(=O)O)C(=O)N[C@@H](CC(C)C)C(=O)O)C(C)(C)C	64 µM
CCC(CC)C(=O)N[C@H](C(=O)N[C@@H](CC(=O)N1CCCC1)C(=O)N[C@@H](CC(=O)O)C(=O)N[C@H](CO)CC1CCCCC1)C(C)(C)C	8.1 µM
CC(C)C[C@H](NC(=O)[C@H](CC(=O)O)NC(=O)[C@H](CC(N)=O)NC(=O)[C@@H](NC(=O)[C@@H](NC(=O)[C@H](C)NC(=O)CNC(=O)[C@H](C)NC(=O)[C@@H](N)Cc1ccc(O)cc1)C(C)C)C(C)C)C(=O)O	38 µM
CC[C@H](C)[C@H](NC(C)=O)C(=O)N[C@@H](CC(=O)N1CCCC1)C(=O)N[C@@H](CC(=O)O)C(=O)N[C@@H](CC(C)C)C(=O)O (Ac-ID(Pyrrolidide)DL-OH)	> 1000 µM
CC[C@H](C)[C@H](NC(=O)[C@@H](N)C(C)C)C(=O)N[C@@H](CC(=O)N1CCCC1)C(=O)N[C@@H](CC(=O)O)C(=O)N[C@@H](CC(C)C)C(=O)O (H-VID(Pyrrolidide)DL-OH)	13 µM
CC(C)C[C@H](NC(=O)[C@H](CC(=O)O)NC(=O)[C@H](CC(N)=O)NC(=O)[C@@H](N)C(C)C)C(=O)O (H-VNDL-OH)	> 2000 µM
CC[C@H](C)[C@H](NC(=O)C(C)C)C(=O)N[C@@H](CC(=O)N1CCCC1)C(=O)N[C@@H](CC(=O)O)C(=O)N[C@@H](CC(C)C)C(=O)O (Isobutyryl-ID(Pyrrolidide)DL-OH)	10 µM
CCC(CC)C(=O)N[C@@H](C)C(=O)N[C@@H](CC(=O)N1CCCC1)C(=O)N[C@@H](CC(=O)O)C(=O)N[C@@H](CC(C)C)C(=O)O ({Butanoyl(2-Et)}-AD(Pyrrolidide)DL-OH)	11 µM
CCC(CC)C(=O)N[C@@H](CC(=O)O)C(=O)N[C@@H](CC(=O)N1CCCC1)C(=O)N[C@@H](CC(=O)O)C(=O)N[C@@H](CC(C)C)C(=O)O ({Butanoyl(2-Et)}-DD(Pyrrolidide)DL-OH)	6.1 µM
CCC(CC)C(=O)NCC(=O)N[C@@H](CC(=O)N1CCCC1)C(=O)N[C@@H](CC(=O)O)C(=O)N[C@@H](CC(C)C)C(=O)O ({Butanoyl(2-Et)}-GD(Pyrrolidide)DL-OH)	77 µM
CCC(CC)C(=O)N[C@@H](CCCCN)C(=O)N[C@@H](CC(=O)N1CCCC1)C(=O)N[C@@H](CC(=O)O)C(=O)N[C@@H](CC(C)C)C(=O)O ({Butanoyl(2-Et)}-KD(Pyrrolidide)DL-OH)	14 µM
CCNC(=O)C[C@H](NC(=O)[C@@H](NC(=O)C(CC)CC)C(C)(C)C)C(=O)N[C@@H](CC(=O)O)C(=O)N[C@@H](CC(C)C)C(=O)O ({Butanoyl(2-Et)}-[Tle]D(NHEt)DL-OH)	6.9 µM
CCC(CC)C(=O)N[C@H](C(=O)N[C@@H](CC(=O)N1CCCC1)C(=O)N[C@@H](C)C(=O)N[C@@H](CC(C)C)C(=O)O)C(C)(C)C ({Butanoyl(2-Et)}-[Tle]D(Pyrrolidide)AL-OH)	> 1000 µM
CCC(CC)C(=O)N[C@H](C(=O)N[C@@H](CC(=O)N1CCCC1)C(=O)N[C@@H](CC(=O)O)C(=O)N[C@@H](C)C(=O)O)C(C)(C)C ({Butanoyl(2-Et)}-[Tle]D(Pyrrolidide)DA-OH)	> 1000 µM
CCC(CC)C(=O)N[C@H](C(=O)N[C@@H](CC(=O)N1CCCC1)C(=O)N[C@@H](CC(=O)O)C(=O)N[C@H](CO)CC(C)C)C(C)(C)C ({Butanoyl(2-Et)}-[Tle]D(Pyrrolidide)D[Leu(ol)])	5.6 µM
CCC(CC)C(=O)N[C@H](C(=O)N[C@@H](CC(=O)N1CCCC1)C(=O)N[C@@H](CCC(=O)O)C(=O)N[C@@H](CC(C)C)C(=O)O)C(C)(C)C ({Butanoyl(2-Et)}-[Tle]D(Pyrrolidide)EL-OH)	> 1000 µM
CCC(CC)C(=O)N[C@H](C(=O)N[C@@H](CCC(=O)N1CCCC1)C(=O)N[C@@H](CC(=O)O)C(=O)N[C@@H](CC(C)C)C(=O)O)C(C)(C)C ({Butanoyl(2-Et)}-[Tle]E(Pyrrolidide)DL-OH)	> 1000 µM
CCC(CC)C(=O)N[C@H](C(=O)N[C@@H](CC(N)=O)C(=O)N[C@@H](CC(=O)O)C(=O)N[C@@H](CC(C)C)C(=O)O)C(C)(C)C ({Butanoyl(2-Et)}-[Tle]NDL-OH)	100 µM
H-AGAVVNDL-OH	280 µM
H-AVVNDL-OH	190 µM
H-GAVVNDL-OH	220 µM
H-YAGAVVND-OH	> 2000 µM

Stronger by IC50, values ahead:

IC50	Molecule
4.7 µM	CCOC(=O)C[C@H](NC(=O)[C@@H](NC(=O)C(CC)CC)C(C)(C)C)C(=O)N[C@@H](CC(=O)O)C(=O)N[C@@H](CC(C)C)C(=O)O ({Butanoyl(2-Et)}-[Tle]D(OEt)DL-OH)
4.4 µM	CCC(CC)C(=O)N[C@H](C(=O)N[C@@H](CC(=O)N1CCCC1)C(=O)N[C@@H](CC(=O)O)C(=O)N[C@@H](CC(C)C)C(=O)O)[C@@H](C)O ({Butanoyl(2-Et)}-TD(Pyrrolidide)DL-OH)
3.1 µM	CCC(CC)C(=O)N[C@H](C(=O)N[C@@H](CC(=O)N1CCCC1)C(=O)N[C@@H](CC(=O)O)C(=O)N[C@@H](CC(C)C)C(=O)O)C(C)OCc1ccccc1 (stereo partly drawn) ({Butanoyl(2-Et)}-[Thr(3ξ)](Bn)D(Pyrrolidide)DL-OH)
3 µM	CC[C@H](C)[C@H](NC(=O)CC(C)C)C(=O)N[C@@H](CC(=O)N1CCCC1)C(=O)N[C@@H](CC(=O)O)C(=O)N[C@@H](CC(C)C)C(=O)O (Isovaleryl-ID(Pyrrolidide)DL-OH)
2 µM	CC[C@H](C)[C@H](NC(=O)C(C(C)C)C(C)C)C(=O)N[C@@H](CC(=O)N1CCCC1)C(=O)N[C@@H](CC(=O)O)C(=O)N[C@@H](CC(C)C)C(=O)O (X1-ID(Pyrrolidide)DL-OH)
1.9 µM	CCC(CC)C(=O)N[C@H](C(=O)N[C@@H](CC(=O)N1CCCC1)C(=O)N[C@@H](CC(=O)O)C(=O)N[C@H](CO)CC(C)(C)C)C(C)(C)C
1.5 µM	CC[C@H](C)[C@H](NC(=O)C1CCCCC1)C(=O)N[C@@H](CC(=O)N1CCCC1)C(=O)N[C@@H](CC(=O)O)C(=O)N[C@@H](CC(C)C)C(=O)O (Cyclohexanecarbonyl-ID(Pyrrolidide)DL-OH)
1.5 µM	CCC(CC)C(=O)N[C@H](C(=O)N[C@@H](CC(=O)N1CCCC1)C(=O)N[C@@H](CC(=O)O)C(=O)N[C@@H](CC(C)C)C(=O)O)[C@@H](C)CC ({Butanoyl(2-Et)}-ID(Pyrrolidide)DL-OH)
1.3 µM	CCC(CC)C(=O)N[C@H](C(=O)N[C@@H](CC(=O)C1CCCC1)C(=O)N[C@@H](CC(=O)O)C(=O)N[C@@H](CC(C)C)C(=O)O)C(C)(C)C
1.3 µM	CCC(CC)C(=O)N[C@H](C(=O)N[C@@H](CC(=O)N1CCCCC1)C(=O)N[C@@H](CC(=O)O)C(=O)N[C@@H](CC(C)C)C(=O)O)C(C)(C)C ({Butanoyl(2-Et)}-[Tle]D(Piperidide)DL-OH)
0.6 µM	CCC(CC)C(=O)N[C@H](C(=O)N[C@@H](CC(=O)N1CCCC1)C(=O)N[C@@H](CC(=O)O)C(=O)N[C@@H](CC(C)C)C(=O)O)C(C)(C)C ({Butanoyl(2-Et)}-[Tle]D(Pyrrolidide)DL-OH)
0.18 µM	CCC(CC)C(=O)N[C@H](C(=O)N[C@@H](CC(=O)N1CCCC1)C(=O)N[C@H](C(=O)N[C@@H](CC(C)C)C(=O)O)C(C)(C)C(=O)O)C(C)(C)C ({Butanoyl(2-Et)}-[Tle]D(Pyrrolidide)[Asp(3,3-Me2)]L-OH)
